Experimental data: ChEMBL document CHEMBL1155144, “Cytoplasmic-membrane anchoring of a class A beta-lactamase and its capacity in manifesting antibiotic resistance” (2007)
In brackets after ≈: the same amount, converted by molar mass.

Key:
Format in all cases: functional
[1] = tested on: Escherichia coli; test: Antimicrobial activity against Escherichia coli JM83 harboring pACYC184-ATEM by serial dilution method
Method in brief: (§1)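 Broth serial dilution in LB medium, microtitre format; inoculum 5 x 10^5 CFU/ml; incubated with antibiotic overnight at 37°C; MIC read after overnight growth.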

[2] = tested on: Escherichia coli; test: Antimicrobial activity against Escherichia coli JM83 harboring pACYC184-TEM by serial dilution method; method in brief: as §1
[3] = tested on: Escherichia coli; test: Antimicrobial activity against Escherichia coli JM83 by serial dilution method; method in brief: as §1

Row | SMILES | MIC [1] [µg/mL] | MIC [2] [µg/mL] | MIC [3] [µg/mL]
1 | CC1(C)S[C@@H]2[C@H](NC(=O)[C@H](N)c3ccccc3)C(=O)N2[C@H]1C(=O)O [AMPICILLIN] | 4000 (≈ 11400 µM) | 4000 (≈ 11400 µM) | 4 (≈ 11.4 µM)
2 | CC(C)(O/N=C(\C(=O)N[C@@H]1C(=O)N2C(C(=O)[O-])=C(C[n+]3ccccc3)CS[C@H]12)c1csc(N)n1)C(=O)O [CEFTAZIDIME] | 0.3 (≈ 0.549 µM) | 0.3 (≈ 0.549 µM) | 0.3 (≈ 0.549 µM)
3 | O=C(Cc1cccs1)N[C@@H]1C(=O)N2C(C(=O)[O-])=C(C[n+]3ccccc3)CS[C@H]12 [CEPHALORIDINE] | 32 (≈ 77 µM) | 32 (≈ 77 µM) | 2 (≈ 4.81 µM)
4 | CC(=O)OCC1=C(C(=O)O)N2C(=O)[C@@H](NC(=O)Cc3cccs3)[C@H]2SC1 [CEPHALOTHIN] | 64 (≈ 161 µM) | 64 (≈ 161 µM) | 4 (≈ 10.1 µM)
5 | Cc1onc(-c2ccccc2)c1C(=O)N[C@@H]1C(=O)N2[C@@H]1SC(C)(C)[C@@H]2C(=O)O [OXACILLIN] | 8000 (≈ 19900 µM) | 64 (≈ 159 µM) | 2 (≈ 4.98 µM)
